Source: PubChem BioAssay (several laboratories)
An excerpt weighted towards active compounds, which were near 2.2% of everything screened.
PvdQ acylase – P. aeruginosa PvdQ acylase inhibitors, primary screen, biochemical, fluorescence, plate reader and imaging, single point; 340,000 compounds, 0.063% hits; purified PvdQ acylase; PvdQ acylase [Pseudomonas aeruginosa LESB58]; inhibition, % at 10 µM; AID 488965, 2010; in the data active = inhibition above about 30%, passing the limit was not always enough;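 also: 0% = vehicle neutral wells and 100% = reference inhibitor wells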
IMP-1 inh – IMP-1 metallo-beta-lactamase inhibitors, primary screen, biochemical, epi-absorbance readout, Pseudomonas aeruginosa enzyme | purified IMP-1, nitrocefin hydrolysis, epi-absorbance fluorescence | inhibition, % at 5.6 µM | 290,000 compounds, 0.45% hits | AID 1556, 2009;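 active = inhibition above the mean plus 3 SD of all compounds in the same screening run, cut at about 4.5% in these data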;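 also: 0% = IMP-1 with DMSO and 100% = DMSO wells lacking enzyme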
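System: purified IMP-1 / Input: IMP-1 dispensed at 0.2 nM / Medium: 50 mM HEPES pH 7.1, 50 µM ZnSO4, 0.05% Brij 35 / Timing: 15 min enzyme–compound preincubation, then 25 min nitrocefin reaction, 25 °C / Technique: plate fluorescence quenching by hydrolysis product, ex 480/em 530 nm / Repeats: singlicate testing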
VIM-2 inhibitor – VIM-2 metallo-beta-lactamase inhibitors, primary screen, biochemical, epi-absorbance readout, Pseudomonas aeruginosa enzyme; 290,000 compounds, 0.89% hits; purified VIM-2, nitrocefin hydrolysis, epi-absorbance fluorescence; AID 1527, 2009; inhibition, % at 5.6 µM;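 active = inhibition above the mean of all tested compounds plus 3 SD, cutoff set per screening run, cut at about 7.5% in these data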;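 also: red hydrolysis product quenches plate fluorescence so inhibitors raise well fluorescence; 0% = enzyme with DMSO and 100% = DMSO without enzyme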
CR mimetic SO – reduction of superoxide in aged yeast, primary screen, HTS; S. cerevisiae aged cells, superoxide DHE fluorescence; active compounds read low; superoxide response (% of plate mean), % at 10 µM; 330,000 compounds, 0.18% hits; AID 2690, 2010;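 active = superoxide response under a set limit, about three screen SD below normal, cut at about 65% in these data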;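 also: yeast aged for seven days with compound at 30 °C before DHE staining; 100% = average MFI of all compound-treated wells on the plate with controls excluded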
PHOSPHO1 inh – PubChem AID 1565; Phosphoethanolamine/phosphocholine phosphatase (Homo sapiens), Q8TCT1; recombinant PHOSPHO1, absorbance phosphatase assay; inhibition, % at 13.3 µM; 290,000 compounds, 1.1% hits; in the data active = inhibition above about 60%
VIM-2 confirm – P. aeruginosa VIM-2 enzyme inhibition – biochemical, epi-absorbance, HTS, confirmation; purified VIM-2 enzyme, nitrocefin absorbance; AID 1860, 2009; 200 compounds, 73% hits; shares compounds with IMP-1 inh; inhibition, % at 5.6 µM; in the data active = inhibition above about 8%;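 also: 0% = enzyme with vehicle and 100% = no enzyme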
TEM-1 counter – Serine beta-lactamase TEM-1 inhibition, biochemical epi-absorbance counter-screen for IMP-1/VIM-2 inhibitor program; TEM-1 beta-lactamase, nitrocefin absorbance inhibition; 200 compounds, 50% hits; inhibition, % at 5.6 µM; shares compounds with IMP-1 inh; in the data active = inhibition above about 0.66%
Target sequence (P62593 whole entry, looked up): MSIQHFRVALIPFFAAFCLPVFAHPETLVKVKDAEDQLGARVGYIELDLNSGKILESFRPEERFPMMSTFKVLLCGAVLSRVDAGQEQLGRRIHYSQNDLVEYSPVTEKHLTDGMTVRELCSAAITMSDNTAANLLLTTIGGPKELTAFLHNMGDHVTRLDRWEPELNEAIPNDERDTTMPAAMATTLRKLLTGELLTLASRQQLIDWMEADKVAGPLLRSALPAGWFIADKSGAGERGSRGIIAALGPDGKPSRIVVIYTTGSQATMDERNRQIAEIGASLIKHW
IMP-1 confirm – IMP-1 metallo-beta-lactamase inhibitors, confirmation, biochemical, epi-absorbance, hits shared with VIM-2 screen; shares compounds with IMP-1 inh; 200 compounds, 60% hits; inhibition, % at 5.6 µM; purified IMP-1 enzyme, absorbance substrate hydrolysis; in the data active = inhibition above about 4.9%;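 also: 0% = enzyme with vehicle and 100% = vehicle without enzyme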
* hit, by the source's call; x = no result given.

SMILES	PvdQ acylase	IMP-1 inh	VIM-2 inhibitor	CR mimetic SO	PHOSPHO1 inh	VIM-2 confirm	TEM-1 counter	IMP-1 confirm
CCCCc1ccc(N2C(=NC(=O)C3CCCO3)SC3CS(=O)(=O)CC32)cc1 (configuration not stated)	-15	-1	-3	101	47	x	x	x
O=C1c2cccc3c(O)ccc(c23)C(=O)N1c1ccc(Cl)cc1	-13	22*	30*	116	27	22*	29*	18*
COc1ccc(N=Nc2nc3cc(Br)c(Br)cc3n2C)c(OC)c1	1	9.3*	10*	79	72*	3	5.6*	-1
COc1ccc2c(Cl)c(C(=O)NCCCn3ccnc3)sc2c1Cl	-4	35*	26*	92	42	45*	-4	57*
Cc1c(O)ccc(C(=O)CN2CCN(Cc3ccc4c(c3)OCO4)CC2)c1O	-17	87*	91*	100	0	-1	-6	-2
Cn1cc(/C=C/c2cc[n+](C)cc2)c2cc(Cl)ccc21	-10	5.8*	13*	104	-6	22*	2.8*	4
CCN(CC)c1ccc2cc(C(=O)NCc3ccc(F)cc3)c(=N)oc2c1	-21	21*	8	102	47	17*	26*	13*
CC(=O)c1ccc(C(=O)Nc2sc3c(c2C(N)=O)CCN(Cc2ccccc2)C3)cc1	-6	5.5*	8.8*	93	-6	5	5.7*	3
N#Cc1ccc(N=c2ssnc2Cl)cc1	-11	-2	-3	110	-88	x	x	x
CCCN1C(=O)/C(=C/c2ccncc2)SC1=S	6	-2	-1	98	-14	x	x	x
COC(=O)c1c(C(=O)OC)c(-c2ccc(C)cc2)n2c1CCC2	-13	-3	-2	141	25	x	x	x
CCCn1c2ccc(F)cc2c2nnc(SCCN3CCCCC3)nc21	-17	-1	5	113	-11	x	x	x
CCN(CC)CCOC(=O)c1ccc(N/C=C(/C#N)c2nc(-c3cc4ccccc4oc3=O)cs2)cc1	-12	13*	42*	95	28	52*	-5	11*
COc1ccc(OC)c(NC(=O)CSc2nc3nc(C)cc(C)n3n2)c1	7	x	x	101	x	x	x	x
CCCCC(Sc1nc(N)c(NC(=O)c2ccco2)c(=O)[nH]1)C(=O)O (configuration not stated)	-16	12*	12*	96	-9	25*	1.7*	36*
COc1ccccc1Nc1nc(-c2sc(NC(=O)c3cccc(Cl)c3)nc2C)cs1	x	-2	-2	101	-66	x	x	x
Cc1cc(NC(=O)c2ccc(Cl)cc2)cc(C)c1OCC(=O)N1CCOCC1	4	-3	-2	112	13	x	x	x
N=C1/C(=C\c2coc3ccc(O)cc3c2=O)C(=O)N=C2SC=CN12	1	11*	9.9*	99	38	17*	8.0*	14*
O=C1C2C(c3ccccc3)C=CC(c3ccccc3)C2C(=O)N1c1ccncc1 (configuration not stated)	-2	65*	25*	91	28	11*	-1	29*
N#CCc1cc2ccc3cccc4ccc(c1)c2c34	-1	-2	-2	98	27	x	x	x
CC(=O)OCCn1c2nc(=O)[nH]c(=O)c-2nc2cc(C)c(C)cc21	1	10*	33*	67	-32	43*	112*	37*
Cc1n[nH]c2c([N+](=O)[O-])c(=O)[nH]c(=O)n12	-9	x	x	x	x	x	x	x
Cc1nn(C)cc1-c1n[nH]c(=S)n1-c1ccc(F)cc1	-4	-2	5	91	-9	x	x	x
C=CCOc1ccc(CN(C)C(=O)CNC(=O)c2ccc(-c3ccccc3)cc2)cc1	1	2	1	101	14	x	x	x
